ChEMBL document CHEMBL3739308, “Resveratrol-Related Polymethoxystilbene Glycosides: Synthesis, Antiproliferative Activity, and Glycosidase Inhibition” (J Nat Prod, 2015)

Assays:
[1] = tested on: SH-SY5Y; assay: Antiproliferative activity against human SH-SY5Y cells after 72 hrs by MTT-based Mosmann assay relative to control; assay type: functional
Procedure, shortened: (§1)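 Cells seeded at (2.5−3.0) × 10^3 per well, treated after 24 h with compound at final 0.01−100 μM; 0.5−1% DMSO controls. Exposure 3 days (72 h) at 37 °C, 5% CO2; MTT read at 570 nm, 6−8 wells per value. GI50 by NCI formula 100(T − T0)/(C − T0) = 50 versus time-zero and DMSO-control OD; mean ± SD of four experiments.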

[2] = Antiproliferative activity against human Caco2 cells after 72 hrs by MTT-based Mosmann assay relative to control; assay type: functional; conditions: Caco-2, 72 h; procedure, shortened: as §1
[3] = Drug level in phosphate buffer treated with (2R,3S,4S,5S)-2-[2-(4-Methoxystyryl)-4,6-dimethoxyphenoxy]-tetrahydro-6-hydroxymethyl-2H-pyran-3,4,5-triol at 5 x 10^-5 M at pH 7.2 at 37 degC after 72 hrs by HPLC analysis in presence of Aspergillus oryzae beta-galactosidase; assay type: ADME; conditions: pH 7.2, 72 h
Procedure, shortened: (§2)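 Glycoside diluted from DMSO into 0.050 M Na2HPO4/KH2PO4 pH 7.2 to final 5.0 × 10−5 M (≤1.0% DMSO). Almond β-glucosidase (1.2 U/mL) or A. oryzae β-galactosidase (0.7 U/mL) added; 37 °C, shaking at 400 rpm, sampled up to 96 h. Enzyme-free controls run. Reversed-phase HPLC at 305 nm; released aglycone quantified against 10−5−10−6 M calibration curves. Triplicate.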

[4] = Stability of the compound in phosphate buffer assessed as Aspergillus oryzae beta-galactosidase-mediated compound hydrolysis at 5 x 10^-5 M at pH 7.2 at 37 degC measured within 96 hrs by HPLC analysis; assay type: ADME; conditions: pH 7.2, 96 h, 50 µM; procedure, shortened: as §2
[5] = target: β-galactosidase (Aspergillus Oryzae) (Aspergillus oryzae, UniProt Q2UCU3); assay: Inhibition of Aspergillus oryzae beta-galactosidase using oNP-beta-Gal as substrate assessed as release of o-nitrophenol incubated for 30 mins by spectrophotometric analysis
Procedure, shortened: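 Inhibition assay (modified Tsujii method) at 25 °C. Substrate at 6.5 × 10−5 M final in DMSO/phosphate buffer (Na2HPO4/KH2PO4 0.050 M, pH 7.2). Enzyme at 4.0 U/mL. Compound stocks 2.6−4.7 × 10−4 M, five concentrations; DMSO ≤1.0% final. Absorbance read at 400 nm. Percent inhibition taken from residual activity versus no-compound control. IC50 is the mean of three experiments.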

[6] = (§3) Half life in phosphate buffer assessed as almond beta-glucosidase-mediated compound hydrolysis at 5 x 10^-5 M at pH 7.2 at 37 degC measured within 96 hrs by HPLC analysis; assay type: ADME; conditions: prunus dulcis, buffer, pH 7.2, 96 h, 50 µM; procedure, shortened: as §2
[7] = Inhibition of Saccharomyces cerevisiae alpha-glucosidase using pNP-alpha-Glc as substrate assessed as release of p-nitrophenol incubated for 2 hrs by spectrophotometric analysis
Procedure, shortened: (§4)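 Substrate at final 6.5 × 10−5 M in DMSO/0.050 M phosphate buffer pH 7.2, 25 °C, with five inhibitor levels (≤1.0% DMSO). Enzyme: 2.0 U/mL yeast α-glucosidase, 2 h; 2.9 U/mL almond β-glucosidase, 30 min. Nitrophenol release read at 400 nm; % inhibition from residual activity versus no-compound activity; IC50 = 50% inhibition. Triplicate; mean ± SD of three experiments.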

[8] = Inhibition of almond beta-glucosidase using pNP-beta-Glc as substrate assessed as release of p-nitrophenol incubated for 30 mins by spectrophotometric analysis; set-up: species or system Prunus dulcis; procedure, shortened: as §4
[9] = tested on: beta-glucosidase; assay: as §3; assay type: ADME; conditions: prunus dulcis, almond beta-glucosidase in phosphate buffer, pH 7.2; procedure, shortened: as §2
[10] = tested on: beta-galactosidase; assay: Half life in phosphate buffer assessed as Aspergillus oryzae beta-galactosidase-mediated compound hydrolysis at 5 x 10^-5 M at pH 7.2 at 37 degC measured within 96 hrs by HPLC analysis
[11] = Antiproliferative activity against human Caco2 cells; assay type: functional, cell-based; conditions: Caco-2; procedure, shortened: as §1

β-galactosidase (Aspergillus Oryzae), sequence (Q2UCU3 whole entry, looked up): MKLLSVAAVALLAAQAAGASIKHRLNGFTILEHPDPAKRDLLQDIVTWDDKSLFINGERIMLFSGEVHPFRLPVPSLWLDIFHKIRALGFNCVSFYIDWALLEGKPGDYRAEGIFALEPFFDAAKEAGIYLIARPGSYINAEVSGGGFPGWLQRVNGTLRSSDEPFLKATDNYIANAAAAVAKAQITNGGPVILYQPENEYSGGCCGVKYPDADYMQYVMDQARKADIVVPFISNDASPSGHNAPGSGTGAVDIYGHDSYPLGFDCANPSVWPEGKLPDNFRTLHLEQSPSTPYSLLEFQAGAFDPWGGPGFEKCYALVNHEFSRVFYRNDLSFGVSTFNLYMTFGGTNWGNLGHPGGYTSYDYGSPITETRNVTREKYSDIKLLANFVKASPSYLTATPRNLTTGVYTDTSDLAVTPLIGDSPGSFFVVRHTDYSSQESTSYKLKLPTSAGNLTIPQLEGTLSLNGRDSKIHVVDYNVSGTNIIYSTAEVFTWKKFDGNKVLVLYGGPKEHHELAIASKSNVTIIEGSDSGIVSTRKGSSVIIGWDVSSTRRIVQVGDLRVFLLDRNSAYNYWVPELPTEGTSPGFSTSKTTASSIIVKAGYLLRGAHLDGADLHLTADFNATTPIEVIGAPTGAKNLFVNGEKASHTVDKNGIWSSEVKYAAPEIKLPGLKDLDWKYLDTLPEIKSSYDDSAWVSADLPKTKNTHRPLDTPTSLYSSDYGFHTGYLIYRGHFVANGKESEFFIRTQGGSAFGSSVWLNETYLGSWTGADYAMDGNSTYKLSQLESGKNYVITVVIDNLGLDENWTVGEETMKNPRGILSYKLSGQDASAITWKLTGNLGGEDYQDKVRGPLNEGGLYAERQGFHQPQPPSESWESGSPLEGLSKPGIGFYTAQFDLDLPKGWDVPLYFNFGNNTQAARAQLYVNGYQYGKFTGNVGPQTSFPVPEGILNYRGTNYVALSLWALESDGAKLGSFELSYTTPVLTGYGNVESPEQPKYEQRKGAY

**Q.** With `COc1cc(/C=C/c2cc(OC)cc(OC)c2O)cc(OC)c1` as the compound, how does the GI50 [1] read?
**A.** > 10 µM

**Q.** And the GI50 [2]?
**A.** > 10 µM

**Q.** For `COc1cc(/C=C/c2ccc(OC)c(OC)c2)c(O)c(OC)c1`, which GI50 [1] is on record?
**A.** 14.3 µM

**Q.** What about the GI50 [2] of the same compound?
**A.** 3 µM

**Q.** Which results are given for `COc1ccc(/C=C/c2cc(OC)cc(OC)c2O)cc1`?
**A.** GI50 [1]: 4.5 µM; GI50 [2]: 5.8 µM; Drug metabolism [3]: metabolite_detected

**Q.** Which results are given for `COc1ccc(/C=C/c2cc(OC)cc(OC)c2O[C@H]2O[C@H](CO)[C@H](O)[C@H](O)[C@H]2O)cc1`?
**A.** Stability [4]: Stable; IC50 [5]: 298 µM; GI50 [1]: 48.4 µM; Stability [6]: Stable; IC50 [7]: 201 µM; GI50 [2]: > 10 µM; IC50 ([8]; read-out: IC50): 350 µM

**Q.** With `COc1cc(/C=C/c2cc(OC)cc(OC)c2O[C@H]2O[C@H](CO)[C@@H](O)[C@H](O)[C@H]2O)cc(OC)c1` as the compound, how does the Stability [4] read?
**A.** Stable

**Q.** And the IC50 [5]?
**A.** 297 µM

**Q.** And the GI50 [1]?
**A.** > 10 µM

**Q.** What about the half-life at 50 µM [9] of the same compound?
**A.** 70 h

**Q.** And the IC50 [7]?
**A.** 133 µM

**Q.** What about the GI50 [2] of the same compound?
**A.** 44.2 µM

**Q.** And the IC50 ([8]; read-out: IC50)?
**A.** 272 µM

**Q.** Which Stability [4] does the source give for `COc1cc(/C=C/c2ccc(OC)c(OC)c2)c(O[C@H]2O[C@H](CO)[C@@H](O)[C@H](O)[C@H]2O)c(OC)c1` here?
**A.** Stable

**Q.** What about the IC50 [5] of the same compound?
**A.** 258 µM

**Q.** And the GI50 [1]?
**A.** > 10 µM

**Q.** And the half-life at 50 µM [9]?
**A.** 20 h

**Q.** And the IC50 [7]?
**A.** 78 µM

**Q.** What about the GI50 [2] of the same compound?
**A.** > 10 µM

**Q.** What about the IC50 ([8]; read-out: IC50) of the same compound?
**A.** 192 µM

**Q.** What does the source list for `COc1cc(/C=C/c2cc(OC)cc(OC)c2O[C@H]2O[C@H](CO)[C@H](O)[C@H](O)[C@H]2O)cc(OC)c1`?
**A.** Stability [4]: Stable; IC50 [5]: 296 µM; GI50 [1]: 22.5 µM; Stability [6]: Stable; IC50 [7]: 332 µM; GI50 [2]: 16 µM; IC50 [8]: Not Active

**Q.** Which results are given for `COc1ccc(/C=C/c2cc(OC)cc(OC)c2O[C@H]2O[C@H](CO)[C@@H](O)[C@H](O)[C@H]2O)cc1`?
**A.** GI50 [1]: 21.9 µM; half-life at 50 µM [9]: 11 h; IC50 [7]: 91 µM; half-life at 50 µM [10]: 77 h; GI50 [2]: > 10 µM; IC50 ([8]; read-out: IC50): 208 µM

**Q.** Which results are given for `COc1cc(/C=C/c2ccc(OC)c(OC)c2)c(O[C@H]2O[C@H](CO)[C@H](O)[C@H](O)[C@H]2O)c(OC)c1`?
**A.** Stability [4]: Stable; IC50 [5]: 299 µM; GI50 [1]: > 10 µM; Stability [6]: Stable; IC50 [7]: 70 µM; GI50 [2]: > 10 µM; IC50 ([8]; read-out: IC50): 170 µM

**Q.** For `COc1cc(/C=C/C(=O)CC(=O)/C=C/c2ccc(O)c(OC)c2)ccc1O` [CURCUMIN], which IC50 [11] is on record?
**A.** 10.3 µM

**Q.** For `CC/C(=C(/CC)c1ccc(O)cc1)c1ccc(O)cc1` [DIETHYLSTILBESTROL], which IC50 [11] is on record?
**A.** 75 µM

**Q.** With `O=c1[nH]cc(F)c(=O)[nH]1` [FLUOROURACIL] as the compound, how does the GI50 [1] read?
**A.** 1.5 µM

**Q.** And the GI50 [2]?
**A.** 2.2 µM
